For data set [1], the system named is HASMC. Description: Antiproliferative activity against HASMC at 5 mM after 96 hrs by MTT assay. It is filed as functional. As to conditions: Homo sapiens. The gist of the method: (§1)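 HASMCs at passage six or later were seeded at 3000–3500 cells/well, attached 16–24 h at 37 °C, then serum-starved 24–48 h. iNOS was induced with LPS (50 µg/mL) plus IFN-γ (50 ng/mL) for 6 h at 37 °C. ABH was then given in SMC medium at 1, 10, 100 µM, 1.0 and 5.0 mM over two 48 h feeds. MTT absorbance was read at 570 nm; duplicate determinations.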

Data set [2] deals with HASMC. The experiment in a line: Antiproliferative activity against HASMC at 1 mM after 96 hrs by MTT assay. It is filed as functional. As to conditions: Homo sapiens. The gist of the method: as §1
Data set [3] has as its system HASMC. The experiment in a line: Induction of nitric oxide release in HASMC at 0.001 to 5 mM after 60 mins by DAF-FM DA assay. As to conditions: Homo sapiens.
Data set [4] relates to HASMC. The experiment in a line: Induction of nitric oxide release in HASMC at 5 to 20 uM after 60 mins by DAF-FM DA assay. The class given is functional, cell-based. As to conditions: Homo sapiens.
In data set [5] the test system is HASMC. Description: Induction of cell proliferation in HASMC at 0.1 to 5 uM after 96 hrs by MTT assay. The class given is cell-based. Particulars: human.
Data set [6] relates to HASMC. The experiment in a line: Antiproliferative activity against HASMC using calcein AM and ethidium homodimer-1 at <= 20 uM by LIVE/DEAD assay. The class given is functional, cell-based. As to conditions: Homo sapiens. The gist of the method:
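HASMCs in black plates were exposed for 96 h to compound at 0.1–20 µM in medium with 1% DMSO. Floating dead cells were pelleted, washed in PBS and returned to their wells. Cells were stained with Eth-1 (0.5 µM) and calcein AM (0.25 µM) for 45 min at room temperature, then read at ex/em 495/530 and 528/645 nm. Triplicate; t-test versus vehicle.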

For data set [7], the system named is HASMC. Description: Antiproliferative activity against HASMC at <= 20 uM after 96 hrs by MTT assay. It is filed as functional, cell-based. Particulars: Homo sapiens. An outline of the steps:
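Serum-starved HASMCs (3000–3500 cells/well) received compound in complete SMC medium (2% FBS) with 1% DMSO at 0.1, 1, 5, 10 or 20 µM for 48 h. Fresh medium was then added and cells grew a further 48 h (96 h total). MTT 4–6 h at 37 °C, solubilized, A570 as % of medium-only control; 1% DMSO vehicle; triplicate; t-test versus vehicle.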

A short description of data set [8]: Half life of the compound. It is filed as physicochemical. An outline of the steps: (§2)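 Nitrosated compound was stirred in 1X PBS at 0.0125 M (0.0250 M NO) at room temperature. Aliquots were taken hourly to 12 h, every 4 h to 24 h, every 8 h to 48 h, then every 24 h. Aliquots were centrifuged and triplicate supernatants mixed with Griess reagent for 5 min. Absorbance at 550 nm was plotted against time.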

Data set [9] can be described thus: Induction of nitric oxide release in phosphate buffered saline up to 20 days by Griess reagent test. The class given is physicochemical. As to conditions: buffer, 480 h. Also on record: concentration or dose not given beside the values. The gist of the method: as §2
A short description of data set [10]: Nitrosation of the compound in glacial acetic acid/tetrahydrofuran after 24 to 48 hrs by IR spectroscopy analysis. It is filed as physicochemical.

Data on two compounds can be found in ChEMBL document CHEMBL2346638, “Secondary amines containing one aromatic nitro group: preparation, nitrosation, sustained nitric oxide release, and the synergistic effects of released nitric oxide and an arginase inhibitor on vascular smooth muscle cell proliferation” (Bioorg Med Chem, 2013).

SMILES strings stand for the structures. The source made the active and inactive calls. The calls are words filed in the database; no cut-off is given here.

`N[C@@H](CCCCB(O)O)C(=O)O` yielded an inhibition at 5000 µM in data set [1] of 48%. The same compound gave an inhibition at 1000 µM in data set [2] of 35%. In data set [3], the result was Active.

Take `CCCCCCCN(N=O)c1cccc(N(CCCCCCC)N=O)c1[N+](=O)[O-]`: the result in [4] was inactive. Moreover, the Activity result is recorded as “Toxic” in data set [5], 2.02% in data set [9] and 100% in [10]. The result in data set [6] and in data set [7] was Active. The compound also had a half-life in [8] of 126 h.
